The source of these data is article PMC10362274 (iScience, 2023).

Data set [1] concerns Tyr369-377-specific CD8^+ T cell clones. The data set can be described thus: IFNγ secretion assay. The class given is cell-based, human. To be noted: 1/1 ratio with pulsed T2 cells, 24 h co-culture, ELISA, duplicates. Summed up:
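Tyrosinase-specific CD8+ T cell clones came from HLA-A2 tetramer sorting and limiting dilution. They were grown in RPMI with 8% pooled human serum and 150 IU/ml IL-2 at 37°C, 5% CO2. Clones were co-cultured 1:1 for 24 h with T2 cells pulsed with serial dilutions of native or oxidized peptide, in duplicate. IFNγ was measured by ELISA against an exponential standard curve.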

Data set [2] shares this test system. The data set can be described thus: Standard 4-h 51Chromium release assay, peptide-pulsed T2 cells. It is filed as cell-based, human. To be noted: EC50 = peptide concentration giving 50% maximal killing; across YMD-specific CD8^+ T cell clones.
Data set [3] deals with MAGE-A10-specific CD8^+ T cell clones. The data set is described as above. The class given is cell-based, human. As to conditions: n = 3 MAGE-A10-specific CD8^+ T cells; no titration of the antigenic peptides.
The target in a further data set is HLA-A∗02:01 (Homo sapiens, UniProt P04439, D140Y/D185E/D98H/E176V/E277Q/G131W/G231S/I119V/I121R/I166T/I218V/L300P/L318F/N151K/N90K/P208A/P217A/Q86G/Q94H/R138H/R169H/T345S). As to conditions: refolded complex, ELISA.
Data set [4] is described as follows: HPLC oxidation profiling of the YMD peptide using hydrogen peroxide. It is filed as physicochemical. The procedure, abridged:
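Synthetic test peptide (~155 μM in LC-MS water) oxidized with varying hydrogen peroxide levels for 30 min at 4°C. For time courses, similar peptide level in 0.1% formic acid/2% acetonitrile with hydrogen peroxide in excess (120 mM), treated as constant for pseudo-first-order fitting. Forms resolved by RP-HPLC, fractions verified by offline MS/MS; triplicate points.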

Consider M2SO: Met2 sulfoxide of the YMD peptide, for which the “IFNγ released compared with native” value in data set [1] is given as “no significant differences”.

M6SO: Met6 sulfoxide of the YMD peptide: the “EC50 compared with the native peptide” value in data set [2] was “significant lower values”. Besides, the “IFNγ released compared with native” value in data set [1] is reported as “released more IFNγ”.

As to “MAGE-A10_OX: oxidized form of MAGE-A10 254-262 peptide (GLYDGMEHL; not fully specified; oxidized Met (the underlined M of GLYDGMEHL; sulfoxide or sulfone not stated))”, the “EC50 compared with the native peptide” value in data set [3] was “slightly increased”.

As for YM2SODGTM6SOSQV [M2SOM6SO], the “stability of the HLA-A∗02:01-peptide complex at t0 compared with HLA-A∗02:01-N” value at HLA-A∗02:01 was “more stable at t0”. Moreover, in data set [2], the “EC50 compared with the native peptide” value is “significant lower values”. Also, the “IFNγ released compared with native” value in data set [1] was “released more IFNγ”.

YMDGTMSQV [N]: in data set [4] (120 mM hydrogen peroxide, 4°C, pseudo-first-order kinetics, RP-HPLC UV 275 nm), the “time for 50% of the peptide to oxidize” value is on record as roughly 20 min. Further, in data set [4] (3 M hydrogen peroxide, after 10 days, RP-HPLC peak quantification), the “fraction of the total found as complete oxidized to sulfone forms” value is on record as roughly 66%. Further, in data set [4] (hydrogen peroxide 600 mM or higher, 30 min, 4°C, RP-HPLC UV 275 nm), the “transformation of the peptide to sulfoxide forms” value was “almost complete transformation”.
